High-throughput results as filed in PubChem.
Hits are enriched below; roughly 1.8% of the tested compounds scored in any of these assays.
TLR9-MyD88 block = TLR9-MyD88 interaction inhibition; Q9NR96+Q99836; CHO BLA complementation TLR9-MyD88, CCF4 FRET ratio; inhibition, % at 4.98 µM; 340,000 tested, 0.21% active; AID 504734;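 active = inhibition above the mean over all tested compounds plus 3 SD, cut at about 21% in these data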;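 note: 0% = DMSO only wells and 100% = clavulanate BLA inhibitor control wells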
TLR4 MyD88 comp = TLR4-MyD88 interaction inhibition in cells; O00206+Q99836; HeLa CL3-4 TLR4/MyD88 BLA complementation, FRET ratio; inhibition, % at 8.4 µM; 200,000 tested, 0.18% active; in the data active = inhibition above about 25%;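 note: 0% = vehicle and 100% = reference inhibitor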
NOD2 RIPK2 PPI = inhibitors of human NOD2-RIPK2 interaction; O43353; CHO BLA complementation NOD2-RIPK2, CCF4 ratio; inhibition, % at 4.98 µM; 360,000 tested, 0.38% active; in the data active = inhibition above about 21%;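 note: 0% = vehicle only and 100% = reference blocker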
MC4R antagonist = blocks human MC4R cAMP signaling. P32245. MC4R-expressing cells, MTII-stimulated cAMP, LANCE TR-FRET. inhibition, % at 6.5 µM. 360,000 tested, 0.48% active. AID 540295;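 active = inhibition above its plate's cutoff, the mean of tested wells on that plate plus 3 SD, cut at about 29% in these data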;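 note: 0% = Melanotan II alone and 100% = Melanotan II plus saturating MCL0020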
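Assay system: U2OS-MC4R stable cell line; Also added: Melanotan II; Technique: Eu-cAMP/anti-cAMP TR-FRET, emission 671 nm; Times: 30-min compound, 1-h challenge, 1-h detection, room temperature.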
MC4R ag barr = agonists of human melanocortin 4 receptor (MC4R) beta-arrestin | 360,000 tested, 0.98% active | activation, % at 8.9 µM | P32245 | U2OS MC4R beta-arrestin complementation, luminescence; percent of melanotan II response, DMSO zero;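 active = activation above a per-plate cutoff, the mean activation of sample wells on that plate plus 3 SD, cut at about 8% in these data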
TLR4-MyD88 conf = confirmation of human TLR4-MyD88 binding inhibitors. AID 941. inhibition, % at 8.4 µM. 350 tested, 50% active. shares compounds with TLR4 MyD88 comp. HeLa CL3-4 BLA complementation, CCF4 FRET ratio;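 active = mean inhibition across three repeat runs above about 25% carried over from the earlier screen, limit read from the data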;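 note: plate controls were DMSO only for no effect and clavulanic acid blocking BLA at full dose for full effect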
BLA inhibitor ct = counter-screen for TLR4-MyD88 inhibitors: beta-lactamase reporter inhibitors; shares compounds with TLR4 MyD88 comp; HeLa BLA reporter, CCF4 FRET ratio; inhibition, % at 8.4 µM; 350 tested, 63% active; AID 1237;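 active = mean inhibition over three repeats above about 26% taken from the earlier screen, limit read from the data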;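 note: HeLa cells stably expressing beta-lactamase reporter as counterscreen for TLR4-MyD88 inhibitors; 0% = DMSO and 100% = clavulanic acid full inhibition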
TLR9-MyD88 cf = confirmation of human TLR9-MyD88 binding inhibitors; shares compounds with TLR9-MyD88 block; CHO TLR9/MyD88 BLA complementation, CCF4 FRET ratio; inhibition, % at 4.98 µM; 680 tested, 51% active; AID 540250;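 active = mean inhibition across three repeats above about 21% taken from the earlier screen, limit read from the data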;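 note: blue over green emission ratio reports constitutive TLR9 MyD88 association via BLA complementation; 0% = DMSO vehicle wells and 100% = clavulanate BLA inhibitor wells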
BLA counter-1 = non-selective beta-lactamase inhibitors in TLR9-MyD88 counter-screen | CHO-BLA cells, CCF4 FRET ratio, BLA reporter | AID 540251 | inhibition, % at 4.98 µM | 680 tested, 7% active | shares compounds with TLR9-MyD88 block;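 active = mean inhibition above a 50% cutoff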;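 note: counterscreen of TLR9-MyD88 hits on CMV-driven BLA in CHO-K1 cells; 0% = DMSO alone and 100% = clavulanate blocking BLA; higher means less blue over green ratio so more BLA blockade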
TLR9 CHO tox = counter-screen for TLR9-MyD88 inhibitors: cytotoxicity in CHO cells. inhibition, % at 4.98 µM. shares compounds with TLR9-MyD88 block. luminescence. 680 tested, 39% active; in the data active = inhibition above about 11%
cAMP nonselect = nonselective cAMP signaling inhibitor, MC4R antagonist counter-screen; inhibition, % at 6.5 µM; AID 602193; shares compounds with MC4R antagonist; 1,600 tested, 26% active; parental U2OS, forskolin cAMP, LANCE TR-FRET;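 active = mean inhibition over triplicates above the low-control well mean plus 3 SD, set per campaign, cut at about 13% in these data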;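 note: signal is single emission at 671 nm which falls as cellular cAMP rises; 0% = forskolin-stimulated wells and 100% = buffer without forskolin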
MC4R antag conf = human MC4R cAMP antagonism confirmation; shares compounds with MC4R antagonist; MC4R-expressing cells, MTII-stimulated cAMP, TR-FRET; inhibition, % at 6.5 µM; 1,600 tested, 27% active; AID 602195; in the data active = inhibition above about 29%;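 note: 0% = agonist stimulated wells alone and 100% = agonist stimulated wells plus saturating reference antagonist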
NOD2 RIPK2 conf = confirmation of human NOD2-RIPK2 interaction inhibitors; AID 624370; 1,200 tested, 70% active; CHO cells, NOD2-RIPK2 BLA complementation, CCF4 FRET; inhibition, % at 4.98 µM; shares compounds with NOD2 RIPK2 PPI;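 active = mean inhibition across replicates above a set limit taken from the earlier primary screen, cut at about 21% in these data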;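 note: 0% = DMSO-only wells and the high end = clavulanate BLA-blocked wells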
BLA counter-2 = counter-screen for NOD2-RIPK2 interaction inhibitors: BLA reporter | shares compounds with NOD2 RIPK2 PPI | AID 624371 | inhibition, % at 4.98 µM | CHO BLA reporter, CCF4 FRET ratio, counterscreen | 1,200 tested, 57% active;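 active = mean inhibition above the low-control mean inhibition plus three low-control SD, cut at about 11% in these data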;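 note: 0% = DMSO only wells and 100% = clavulanate high control wells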
Active calls of the source: *; . = no result given.

SMILES	TLR9-MyD88 block	TLR4 MyD88 comp	NOD2 RIPK2 PPI	MC4R antagonist	MC4R ag barr	others
CN(C(=O)Oc1cccc2ccccc12)C1C=CCC1 (stereo unspecified)	-7	.	-1	11	1
Nc1ccc2ccc3cccc[n+]3c2c1	26*	.	23*	-6	0	TLR9-MyD88 cf=9;BLA counter-1=11;TLR9 CHO tox=-2;NOD2 RIPK2 conf=31*;BLA counter-2=36*
COC(=O)C1=C(c2c(C)noc2C)C[C@@H]2CC[C@H]1N2C(=O)NC1CCCCC1	0	.	-20	-1	-2
Cc1ccc(-c2nc3ccccc3c(=O)n2-c2nccs2)cc1	0	-5	-12	-3	9.2*
CC1(C)OC(c2ccccc2)=C/C(=C/C=C2C(=O)NC(=S)NC2=O)O1	.	67*	.	.	.	TLR4-MyD88 conf=63*;BLA inhibitor ct=90*
Cc1nc2ccccc2c(=O)n1-c1nccs1	.	.	-17	.	.
Cc1cc(N(CCCl)CCCl)ccc1C=Cc1ccncn1	32*	.	40*	-6	-2	TLR9-MyD88 cf=9;BLA counter-1=12;TLR9 CHO tox=3;NOD2 RIPK2 conf=26*;BLA counter-2=31*
CCOc1cc2[nH]c(=S)n(CCCC(=O)N3CCC4(CC3)OCCO4)c(=O)c2cc1OCC	-7	-5	-7	29*	-2	cAMP nonselect=2;MC4R antag conf=8
COc1ccc(OC)c(CNCCc2ccc(OC)c(OC)c2)c1	-8	.	-8	-3	-1
Cc1ccc(N2C(=O)NC(=O)/C(=C/c3ccoc3)C2=O)cc1	-6	.	-9	33*	-2	cAMP nonselect=3;MC4R antag conf=-2
COc1cccc(C(=O)C2CCCN(Cc3cccc4c3OCO4)C2)c1 (stereo unspecified)	-1	10	-7	29*	-2	cAMP nonselect=4;MC4R antag conf=11
CN1C(=O)C(c2ccccc2)C(=O)N(C)C1=O	.	.	-4	30*	2	cAMP nonselect=-1;MC4R antag conf=12
NS(=O)(=O)c1ccc(-c2ccc(C=C3C(=O)NC(=O)NC3=O)o2)cc1	7	.	9	-1	2
CN(C(=O)Cc1ccc(Cl)c(Cl)c1)C(CN1CCCC1)c1cccc(OCC(=O)O)c1 (stereo unspecified)	23*	.	3	3	-1	TLR9-MyD88 cf=-2;BLA counter-1=-6;TLR9 CHO tox=2
Cc1ccccc1-n1c(/C=C/c2ccccn2)nc2ccccc2c1=O	9	.	-9	6	-2
O=c1cc(C(F)(F)F)c2cc3c4c(c2o1)CCCN4CCC3	46*	54*	68*	-11	-1	TLR4-MyD88 conf=49*;BLA inhibitor ct=81*;TLR9-MyD88 cf=51*;BLA counter-1=55*;TLR9 CHO tox=-1;NOD2 RIPK2 conf=63*;BLA counter-2=76*
COC(=O)C[C@]1(C(=O)OC)CN(C#N)N(c2ccc(Cl)cc2)C12c1ccccc1-c1ccccc12	7	4	55*	-8	-3
CCOC(=O)[C@]12Cc3cc(Cl)ccc3[C@H]1N(CC(=O)OC)C(=O)c1ccccc12	.	.	19	.	.
CC/C(=N\Nc1ccccc1)c1c(O)n(-c2ccc(OC)cc2)c(=O)[nH]c1=O	1	.	-7	33*	4	cAMP nonselect=0;MC4R antag conf=-6
C=C1[C@H]2CC[C@H]3[C@]4(C)C[C@H](O[C@@H]5OC(CO)[C@@H](OSOOO)[C@H](OS(=O)(=O)O)[C@H]5OC(=O)CC(C)C)C[C@@H](C(=O)O)[C@H]4CC[C@]3(C2)[C@H]1O (stereo partly specified)	2	.	3	-2	2
CCOC(=O)[C@]12Cc3ccc4ccccc4c3[C@H]1N(Cc1ccccc1)C(=O)c1ccccc12	.	.	-8	.	.
O=C1NC(=O)N(CCNc2ncc(C(F)(F)F)cc2Cl)C(=O)C1Cc1ccc(Cl)cc1 (stereo unspecified)	-25	6	-2	8	2
C=CCn1c(O)c(C(CC)=Nc2cccc(C(=O)O)c2)c(=O)[nH]c1=O	9	.	-9	31*	2	cAMP nonselect=1;MC4R antag conf=6
Cc1ccc(N2C(=O)NC(=O)/C(=C/c3cnn(-c4ccc(C)cc4)c3)C2=O)cc1	-19	0	2	5	2
O=C1NC(=O)C(=Cc2ccc(SC3CCCCC3)o2)C(=O)N1	14	10	-9	38*	0	cAMP nonselect=11;MC4R antag conf=26
SMILES	TLR9-MyD88 block	TLR4 MyD88 comp	NOD2 RIPK2 PPI	MC4R antagonist	MC4R ag barr	others
CC(NC1CCCCC1)C(O)C12CC3CC(CC(C3)C1)C2 (stereo unspecified)	7	7	-1	7	5
Clc1cc(Cl)c(-c2cc(Cl)c(Cl)cc2Cl)cc1Cl	3	.	-3	4	0
CC1=C(O)C(=O)C=C2C1=CC=C1C2(C)CCC2(C)C3CC(C)(C(=O)O)CCC3(C)CCC12C (stereo unspecified)	29*	.	81*	32*	-2	TLR9-MyD88 cf=50*;BLA counter-1=8;TLR9 CHO tox=98*;cAMP nonselect=-5;MC4R antag conf=17;NOD2 RIPK2 conf=81*;BLA counter-2=8
C(CCc1nn[nH]n1)CCc1nn[nH]n1	-12	-6	2	-1	0
COC(=O)C1=C(c2c(C)noc2C)C[C@@H]2CC[C@H]1N2C(=O)NCCOc1ccc(OC)cc1	-14	.	3	-2	-1
CCC1(c2ccccc2)C(=O)N(C)C(=O)N(C)C1=O	-8	9	-11	-5	0
Cc1cc2c(C(F)(F)F)cc(=O)oc2c2c1NCCC2	15	31*	20	-21	0	TLR4-MyD88 conf=54*;BLA inhibitor ct=55*
O=C(c1c[nH]c2ccc(S(=O)(=O)N3CCC4(CC3)OCCO4)cc2c1=O)N1CCC2(CC1)OCCO2	-10	-1	6	4	-1
CN1C2CCC1/C(=C/c1ccccn1)C(=O)/C2=C\c1ccccn1	24*	-2	30*	6	-2	TLR9-MyD88 cf=18;BLA counter-1=7;TLR9 CHO tox=99*;NOD2 RIPK2 conf=42*;BLA counter-2=10
